The text below walks through data of ChEMBL document CHEMBL4251712, “Mbandakamine-Type Naphthylisoquinoline Dimers and Related Alkaloids from the Central African Liana Ancistrocladus ealaensis with Antiparasitic and Antileukemic Activities” (J Nat Prod, 2018).

The source made the active and inactive calls. The calls are words filed in the database; no cut-off is given here. Some results are limits rather than exact numbers.

As a reminder, the IC50 is the midpoint of a concentration-inhibition curve.

The subject of one data set is L6. Briefly: Cytotoxicity against rat L6 cells after 72 hrs by Alamar blue assay. In kind it is cell-based. As to conditions: L6, 72 h. The method in brief: (§1)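 IC50 values are means of two independent assays, individual values differing by less than a factor of 2.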
A general note: Resazurin is reduced to fluorescent resorufin, in cell work by metabolically active cells.

In data set [1] the test system is Plasmodium falciparum. Briefly: Antiplasmodial activity against chloroquine and pyrimethamine-resistant Plasmodium falciparum K1 assessed as reduction in [3H]-hypoxanthine incorporation pretreated for 48 hrs followed by [3H]-hypoxanthine addition measured after 24 hrs by liquid scintillation counting method. The class given is functional, organism-based. The method in brief: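 IC50 against the K1 strain taken as the mean of two independent assays, with individual values differing by a factor of less than 2.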

In data set [2] the test system is Plasmodium falciparum. Put plainly: Antiplasmodial activity against chloroquine-sensitive Plasmodium falciparum NF54 assessed as reduction in [3H]-hypoxanthine incorporation pretreated for 48 hrs followed by [3H]-hypoxanthine addition measured after 24 hrs by liquid scintillation counting method. In kind it is functional, organism-based.
Data set [3] has as its system Trypanosoma brucei rhodesiense. Briefly: […] activity against Trypanosoma brucei rhodesiense STIB 900 trypomastigote after 72 hrs by Alamar blue assay. The class given is functional, organism-based. As to conditions: for IC50: STIB 900, 72 h. The method in brief:
as §1

A further data set deals with Trypanosoma cruzi. Briefly: […] activity against Trypanosoma cruzi Tulahuen C4 infected in rat L6 cells after 96 hrs by CPRG/Nonidet reagent based photometric analysis. In kind it is functional, organism-based. To be noted: for IC50: Tulahuen C4, L6, 96 h. The method in brief:
as §1

A further data set deals with Leishmania donovani. Put plainly: […] activity against Leishmania donovani MHOM-ET-67/L82 axenic amastigotes after 72 hrs by Alamar blue assay. To be noted: for IC50: MHOM-ET-67/L82, 72 h. The class given is functional, organism-based. The method in brief: as §1
Data set [4] concerns Plasmodium falciparum. Briefly: Antiplasmodial activity against Plasmodium falciparum NF54. The class given is functional, organism-based. The method in brief: as §1
Data set [5] relates to CCRF-CEM. Briefly: Antileukemic activity against human CCRF-CEM cells after 24 to 48 hrs by resazurin dye based fluorescence assay. In kind it is functional, cell-based. The method in brief: (§2)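 Leukemia cells treated with compounds across 0.001 to 100 μM, doxorubicin as reference drug; viability read by resazurin assay. Values are means with standard deviation of three independent experiments, each with six parallel measurements.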

In data set [6] the test system is ADR5000 cell line. Put plainly: Antileukemic activity against human CEM/ADR5000 cells after 24 to 48 hrs by resazurin dye based fluorescence assay. The class given is functional, cell-based. The method in brief: as §2
A short description of data set [7]: Resistance index, ratio of IC50 for human CEM/ADR5000 cells to IC50 for human CCRF-CEM cells. In kind it is functional. The method in brief:
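Degree of resistance calculated as IC50 for CEM/ADR5000 divided by IC50 for CCRF-CEM; IC50s from resazurin viability assay after treatment at 0.001 to 100 μM, three independent experiments of six parallels each.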

The nature of data set [8]: Selectivity index, ratio of IC50 for rat L6 cells to IC50 for chloroquine-sensitive Plasmodium falciparum NF54. The class given is toxicity. As to conditions: read-out: Ratio IC50. The method in brief: (§3)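 Selectivity index is the L6-cell IC50 divided by the P. falciparum IC50 for the matching strain (K1 or NF54). Each IC50 is the mean of two independent assays, with individual values differing by a factor of less than 2.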

The nature of data set [9]: Selectivity index, ratio of IC50 for rat L6 cells to IC50 for chloroquine and pyrimethamine-resistant Plasmodium falciparum K1. In kind it is toxicity. To be noted: read-out: Ratio IC50. The method in brief: as §3
For data set [10], the system named is CCRF-CEM. Briefly: Antileukemic activity against human CCRF-CEM cells assessed as reduction in cell viability at 0.001 to 100 uM after 24 to 48 hrs by resazurin dye based fluorescence assay relative to control.
For data set [11], the system named is ADR5000 cell line. Briefly: Antileukemic activity against human CEM/ADR5000 cells assessed as reduction in cell viability at 0.001 to 100 uM after 24 to 48 hrs by resazurin dye based fluorescence assay relative to control.

As for `COc1cc([C@@H]2c3cc4c(cc3[C@H](O)[C@H]3COC(=O)[C@H]23)OCO4)cc(OC)c1OC` [PODOFILOX], 0.041 µM corresponded to half-maximal inhibition in the data set with L6 (IC50).

For `COc1cc(O)c2c(c1)C[C@H](C)N[C@H]2C`, the outcome (in the data set with Plasmodium falciparum [1]; in the data set with Plasmodium falciparum [2]; in data set [3]; in the data set on Trypanosoma cruzi; in the data set with Leishmania donovani) was inactive.

The compound `O=C(Cn1ccnc1[N+](=O)[O-])NCc1ccccc1` [BENZNIDAZOLE] registered an IC50 in the data set on Trypanosoma cruzi of 3.56 µM.

`COc1cc(O)c2c(c1)C[C@H](C)N[C@@H]2C`: the outcome (in the data set with Plasmodium falciparum [1]; in the data set with Plasmodium falciparum [2]; in data set [3]; in the data set on Trypanosoma cruzi; with Leishmania donovani) was inactive.

As for `COc1cc(O)c2c(c1)C[C@H](C)N=C2C`, the result (with Plasmodium falciparum [1]; in the data set with Plasmodium falciparum [2]; in [3]; in the data set on Trypanosoma cruzi; in the data set on Leishmania donovani) was inactive.

Consider `COc1cc(O)cc2c1C(C)=N[C@@H](C)C2`, for which the outcome (with Plasmodium falciparum [1]; with Plasmodium falciparum [2]; in data set [3]; with Trypanosoma cruzi; in the data set on Leishmania donovani) was inactive.

On to `COc1cc(C)cc2c(-c3c(O)cc(O)c4c3C[C@@H](C)N[C@@H]4C)ccc(O)c12` [KORUPENSAMINE A], for which, in the data set on Plasmodium falciparum [4], the half-inhibitory concentration (IC50) stood at 0.82 µM.

Regarding `COc1cc(O)c(-c2cc(-c3c(C)cc(O)c4c(OC)ccc(-c5c(O)cc(OC)c6c5C[C@@H](C)N[C@@H]6C)c34)c(O)c3c(OC)cc(C)cc23)c2c1[C@@H](C)N[C@H](C)C2`, the IC50 in the data set with CCRF-CEM [5] was 7.4 µM; in the data set on Plasmodium falciparum [2], 0.13 µM; with ADR5000 cell line [6], 23.9 µM. In data set [7], the “Ratio IC50” value turned out to be 3.2.

As to `COc1cc(O)c(-c2ccc(OC)c3c(O)cc(C)c(-c4cc(-c5c(O)cc(OC)c6c5C[C@@H](C)N[C@H]6C)c5cc(C)cc(OC)c5c4O)c23)c2c1C(C)=N[C@H](C)C2`, the selectivity ratio in data set [8] amounted to 26.3; in [9] it was 70.4. Further, the IC50 came out at 2.96 µM in the data set with CCRF-CEM [5]; 0.126 µM in the data set with Plasmodium falciparum [1]; 0.337 µM in the data set with Plasmodium falciparum [2]; 8.87 µM in the data set with L6; 19 µM in the data set on ADR5000 cell line [6]; 4.1 µM in [3]. In the data set on Leishmania donovani, this compound yielded an IC50 greater than 100 µM. For the same compound, the “Ratio IC50” value in data set [7] is on record as 6.4.

With `COc1cc(OC)c2c(c1-c1ccc(O)c3c(OC)cc(C)cc13)C[C@H](C)N[C@H]2C` [ANCISTROEALAINE B], the figures for the selectivity ratio in data set [8] and in [9] were 44.7 and 102, respectively. The IC50 with Plasmodium falciparum [1] was 0.76 µM; in the data set with Plasmodium falciparum [2], 1.74 µM; in the data set on L6, 77.8 µM; in [3] it was 3.85 µM; in the data set with Trypanosoma cruzi it was 32.5 µM; in the data set on Leishmania donovani, 37.9 µM.

In the case of `COc1cc(O)c(-c2cc(-c3c(C)cc(O)c4c(OC)ccc(-c5c(O)cc(OC)c6c5C[C@@H](C)N[C@@H]6C)c34)c(O)c3c(OC)cc(C)cc23)c2c1[C@H](C)N[C@H](C)C2`, the selectivity ratio in [8] stood at 339; in data set [9], 249. In addition, the IC50 in the data set with CCRF-CEM [5] came out at 1.5 µM; with Plasmodium falciparum [1], 0.064 µM; with Plasmodium falciparum [2], 0.047 µM; in the data set with L6, 15.9 µM; in the data set on ADR5000 cell line [6] it was 27.7 µM; in data set [3], 1.8 µM. Also, the values for the IC50 in the data set with Trypanosoma cruzi and in the data set on Leishmania donovani were 41.8 µM and greater than 100 µM, respectively. Further, the “Ratio IC50” value in data set [7] came to 18.5.

`COc1cc(C)cc2c(-c3c(O)cc(O)c4c3C[C@@H](C)N[C@H]4C)ccc(O)c12`: the selectivity ratio in data set [8] is 7.95; in [9] it was 6.13. Besides, the IC50 in the data set on Plasmodium falciparum [1] came to 12.9 µM; in the data set on Plasmodium falciparum [2], 9.94 µM; in the data set on L6 it was 79.1 µM; in [3], 15.3 µM; in the data set with Trypanosoma cruzi, 237 µM; in the data set on Leishmania donovani, 26.4 µM.

`COc1cc(OC)c(-c2ccc(O)c3c(OC)cc(C)cc23)c2c1C(C)=N[C@@H](C)C2`: the results for the selectivity ratio in data set [8] and in data set [9] were 37.5 and 95.3, respectively. The Activity in the data set with CCRF-CEM [10] and in the data set with ADR5000 cell line [11] was less than 20% in each case. For the same compound, the half-inhibitory concentration (IC50) in the data set with Plasmodium falciparum [1] turned out to be 1.06 µM; in the data set with Plasmodium falciparum [2] it was 2.69 µM; in the data set on L6 it was 101 µM; in data set [3], 1.46 µM; with Trypanosoma cruzi it was 43.4 µM; in the data set on Leishmania donovani, 13.4 µM.
